A selection: hits, their analogues and other compounds. The true share with any hit is near 5.7%.
CSC inhib: cancer stem cell viability inhibitors, primary screen, luminescence; cancer stem cell-like cells viability; inhibition, % at 7.5 µM; 1.1% of 300,000 active; in the data active means inhibition above about 75%; inconclusive means no clear call, values can overlap the other calls; tested in HMLE shEcad cells
Beta cell apopt: inhibitors of cytokine-induced beta cell apoptosis, primary screen, luminescence | protection from apoptosis, % (test concentration not listed) | AID 435005, 2010 | 0.8% of 300,000 active | INS-1E cytokine-induced death, ATP luminescence, 48 h; percent of positive-control rescue, neutral wells zero;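 active means Every replicate reaches about 75%, or at least half do and their mean reaches it too, limit read from the data; inconclusive means At least half of replicates reach the limit but their mean does not; inactive means Under half of replicates reach the limit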;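 further: 0% = cytokine-treated negative control wells and 100% = positive control rescue; higher means more ATP so stronger rescue from cytokine killing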
SKKanGAS inh: S. pyogenes SKKanGAS growth inhibitors in kanamycin, primary screen, streptokinase expression inhibitor project, SKKanGAS strain, BacTiter-Glo luminescence. inhibition, % at 7.5 µM. 1.3% of 300,000 active. 6 h;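 active means mean replicate score, as percent of positive control median, at least 50; inconclusive means mean below 50 but one replicate at or above 50; inactive means mean and every replicate below 50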;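 further: strain carries kanamycin resistance gene driven by streptokinase promoter and grows in 40 µg/ml kanamycin; loss of luminescence reflects streptokinase promoter inhibition or plain growth inhibition; 0% = median of DMSO wells and 100% = positive control at its reference dose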
Mdm2-MdmX inh: inhibitors of human Mdm2-MdmX association, primary screen, cell-based, luminescence, split luciferase, SaOS-2, uHTS. Protein Mdm4 (Homo sapiens) + E3 ubiquitin-protein ligase Mdm2 (Homo sapiens), …. SaOS-2 split-luciferase Mdm2/MdmX complementation. inhibition, % at 8 µM. 3% of 330,000 active. AID 485346, 2010;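 active means inhibition of at least 50% at 8 µM in the primary screen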
T cruzi repl: inhibitors of intracellular T. cruzi growth, primary screen, luminescence, NIH3T3 host cells | T. cruzi beta-gal in NIH3T3, 90 h | inhibition, % (no concentration beside the values) | AID 1885, 2009 | 1.4% of 300,000 active;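 active means mean inhibition across valid replicates above about 55%, limit read from the data; inconclusive means mean below that limit but half or more replicates reach it; inactive means mean below it, under half of replicates reach it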;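 further: signal also drops with host cell toxicity which is not excluded here; 0% = plate median of DMSO wells and 100% = zero luminescence signal; higher percent means less beta-gal luminescence so fewer parasites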
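System: NIH/3T3 fibroblasts plus reporter T. cruzi. Medium: DMEM plus 2% FBS. Probe or stimulus: 5000 reporter trypomastigotes per well. Compound: single 50 nL compound addition per well in DMSO. Incubation: co-culture of at least 90 h after 3 h attachment. Detection: GalScreen β-gal luminescence, detergent lysis, 60 min. Evaluation: parasite load inhibition, %.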
Calb FLC: C. albicans growth inhibition with fluconazole, primary screen, CaCi-2 strain, Alamar Blue fluorescence. C. albicans CaCi-2 (fluconazole-resistant clinical isolate) + fluconazole, 48 h. growth inhibition, % (no concentration beside the values). 0.57% of 300,000 active;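 active means growth inhibition above about 58% in most replicates, limit read from the data, passing the limit was not always enough; inconclusive means exactly half the replicates above a set limit; inactive means most replicates below a set limit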;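 further: all wells also contain fluconazole at 8 µg/ml as a sub-toxic cotreatment; 0% = median of DMSO wells and 100% = median of geldanamycin control wells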
* = called active by the depositor; ? = inconclusive; . = no result given.

SMILES | CSC inhib | Beta cell apopt | SKKanGAS inh | Mdm2-MdmX inh | T cruzi repl | Calb FLC
CC(C)C(C)NC(=O)COn1nnc2ccc(S(=O)(=O)N3CCOCC3)cc21 (stereo unspecified) | -6 | -2 | . | -6 | . | .
Cc1cc(C)c2oc(=O)cc(CN3CCN(Cc4ccccc4)CC3)c2c1 | -11 | 2 | 0 | 4 | 52 | 5
S=C1NC(C23CC4CC(CC(C4)C2)C3)=CC(c2ccc3c(c2)OCO3)N1 (stereo unspecified) | -6 | 0 | 58* | -10 | 70* | -5
CSCCC(NC(=O)c1ccco1)C(=O)OCC(=O)N1c2ccccc2NC(=O)C1(C)C (stereo unspecified) | . | 3 | . | 5 | . | .
CSc1nc(SCC(=O)NC(c2ccccc2)c2ccccc2)c2c3c(sc2n1)CN(C)CC3 | 35 | 30 | 11 | -24 | 64* | -15
CC(C)c1cccc(OCCCCN(C)C)c1 | -1 | . | 3 | -20 | 65* | 1
CCNS(=O)(=O)c1ccc(NC(=O)c2cccnc2)cc1 | -7 | -9 | . | 19 | -16 | 100*
CC1CC(=O)Nc2ccccc2N1C(=O)COc1cc(Cl)ccc1Cl (stereo unspecified) | -16 | -4 | . | 8 | . | .
COc1cc(/C=N\NC(=O)c2ccc(Cn3cc(Br)c([N+](=O)[O-])n3)o2)cc(OC)c1O | 13 | 6 | ? | -19 | 52 | 3
COCCNC(=O)C(=O)Nc1cc2c3c(c1)CCC(=O)N3CCC2 | 2 | -4 | -3 | -4 | -10 | -11
COCCCNC(=O)CNC(=O)c1nn(-c2ccc(OC)c(Cl)c2)c(=O)c2ccccc12 | -4 | -2 | 4 | -5 | 4 | 1
CC(C)C[C@@H](C(=O)NC1CC1)N1C(=O)N2CCc3c([nH]c4ccccc34)[C@@]2(C)C1=O | 4 | 3 | 8 | -2 | -6 | -7
COc1ccc(CCN(C)CC(=O)Nc2c(C)cc(C)cc2C)cc1OC | -3 | -1 | 14 | 14 | 61* | -2
N#Cc1ccc(C(=O)Nc2nnc(-c3cccs3)o2)cc1 | 22 | . | 52* | 40 | 35 | -6
CCCOC(=O)C(=O)NNc1ccccc1 | ? | -1 | 5 | 27 | 49 | -3
Cc1cc(C)cc(C(=O)NCC(=O)NNC(=O)CSc2ccccc2F)c1 | -2 | -2 | . | 17 | . | .
Cc1ccc(OCC(=O)NNC(=S)NC(=O)c2ccc(Br)o2)c(C)c1 | 48 | 2 | 93* | 39 | -8 | -14
O=[N+]([O-])c1ccc(/C=[N+](\[O-])[C@@H]2CCCC[C@@H]2/[N+]([O-])=C/c2ccc([N+](=O)[O-])o2)o1 | 15 | -12 | 8 | 3 | 39 | 16
Cc1cccc(-n2cc(CN(C)Cc3nccn3C)c(-c3cccc(F)c3)n2)c1 | 103* | -3 | 40 | 33 | 65* | 14
COc1ccc(Cl)cc1NC(=O)CCc1nnc2ccc(N3CCN(C)CC3)nn12 | -11 | 1 | -1 | 9 | 8 | 10
O=C(COC(=O)c1ccc(O)cc1O)c1ccc2c(c1)OCO2 | 5 | . | 52* | 13 | 0 | 8
CC(C)c1ccc(N2C(=O)/C(=C/N(C)C)SC2=S)cc1 | 22 | 14 | 86* | 15 | 29 | -1
Cc1ccccc1-c1nc(CN2CCC(C(=O)NCCCN3CCCC3)CC2)c(C)o1 | -1 | 2 | 6 | 44 | 39 | 22
CCOC(=O)c1c(NC(=O)C2=COCCO2)sc2c1CCN(C(=O)OC)C2 | -4 | . | 2 | 11 | 20 | 17
O=C(NCC1CCCO1)C(c1cccs1)N(Cc1ccccc1Cl)C(=O)c1ccc(-c2ccccc2)[nH]1 (stereo unspecified) | . | . | 27 | 41 | 74* | 4
SMILES | CSC inhib | Beta cell apopt | SKKanGAS inh | Mdm2-MdmX inh | T cruzi repl | Calb FLC
COc1ccc(-c2cc3nnc(-c4ccccc4)nc3s2)cc1 | 10 | 14 | 4 | 32 | -22 | -8
COc1ccc(C2=NS(=O)(=O)N(C)C(C(=O)N3CCCCC3)=C2)cc1OC | -12 | -9 | 4 | -21 | 9 | 8
COc1cc(OC)cc(C(=O)NC(=S)NNC(=O)Cc2cccs2)c1 | 8 | -9 | 70* | 36 | -24 | 32
S=c1[nH]c(-c2ccccc2)cn1/N=C/c1ccncc1 | -18 | 1 | -8 | 17 | -7 | 0
CCn1ccnc1CN(C)Cc1cn(-c2cccc(C)c2)nc1-c1cccc(F)c1 | 63 | 20 | 48 | 29 | 55* | -9
COc1ccc(OC)c(NS(=O)(=O)c2c(C(=O)N3CCCCCC3)c(C)n(C)c2C)c1 | -1 | -6 | 1 | -1 | 2 | 7
CC(C)[C@H](NC(=O)c1ccc([N+](=O)[O-])cc1Cl)C(=O)N1CCN(C/C=C/c2ccccc2)CC1 | -4 | 37 | . | 42 | . | .
COc1cc(CN(C)Cc2cccc3ccccc23)cc([N+](=O)[O-])c1O | -2 | -4 | 3 | 3 | -2 | -5
CCNC(=O)Nc1nc2ccccc2s1 | -4 | -1 | 11 | -54 | -6 | ?
Cc1cc(N/N=C/c2ccc(O)cc2O)nc(-c2ccccc2O)n1 | 99* | 76* | 14 | . | 60* | 3
O=C(NC1CCCC1)C(c1ccccc1)N(Cc1cccnc1)C(=O)Cc1cccs1 (stereo unspecified) | -7 | -8 | 0 | -29 | 67* | -4
Cc1nc(N)nc(N)c1/C=C/C(C)(C)c1ccc(Cl)cc1 | . | . | 97* | . | 60* | -12
Cc1ccc(S(=O)(=O)NC2CCCCC2)cc1 | -5 | -12 | . | 8 | . | .
Nc1nc(CN2CCCCCC2)nc(Nc2ccccc2)n1 | 2 | 3 | 1 | -19 | -13 | -8
O=C(CNC(=O)c1cccs1)N/N=C/c1cccc(Cl)c1 | 3 | -5 | -1 | 16 | -2 | 6
S=c1nc[nH]c2nc[nH]c12 | 84* | -2 | -5 | 29 | ? | -6
N#Cc1ccc(OCCOCCNC2CCCC2)cc1 | -35 | -5 | 2 | 24 | 67* | -2
S=C(Nc1ccc(Oc2ccc(NC(=S)NC3CCCCC3)cc2)cc1)NC1CCCCC1 | 7 | 12 | 10 | 22 | 35 | -3
O=C(NCC(c1cccnc1)N1CCN(c2ccc(F)cc2)CC1)OCc1ccccc1 (stereo unspecified) | 4 | 1 | 2 | 6 | 60* | 21

Screens as filed in PubChem.
